Calls of active or inactive are those of the source. The calls are words filed in the database; no cut-off is given here.
Key:
[1] = Cytotoxicity in human MT4 cells assessed as reduction of cell viability incubated for 3 days by CytoTox-Glo cytotoxicity assay; format: cell-based
[2] = tested on: Human immunodeficiency virus 1; experiment: Antiviral activity against HIV1 NL4-3 infected in human MT4 cells after 3 days by luciferase reporter gene assay; format: functional, organism-based; conditions: Human immunodeficiency virus 1, NL4-3, MT4, 72 h
[3] = Cytotoxicity in MDCK cells assessed as reduction of cell viability incubated for 2 days by CytoTox-Glo cytotoxicity assay; format: cell-based, Canis lupus familiaris; conditions: dog
Influenza A virus = experiment: Antiviral activity against Influenza A virus (A/Puerto Rico/8/1934(H1N1)) infected in MDCK cells assessed as inhibition of virus-induced cytopathic effect incubated for 48 hrs by Cell-titer-Glo assay; format: functional, organism-based
[4] = Selectivity index, ratio of EC50 for antiviral activity against influenza A virus (A/Puerto Rico/8/1934(H1N1)) infected in MDCK cells to EC50 for antiviral activity against HIV1 NL4-3 infected in human MT4 cells
[5] = target: Envelope glycoprotein gp160 (Human immunodeficiency virus 1) (UniProt Q6QLK5); experiment: Induction of conformational changes in HIV1 NLDH120 envelope glycoprotein gp120 transfected in COS cells assessed as increase in gp120 binding of monoclonal antibody 17b at 10 uM after 48 hrs by FACS; format: cell-based
Sequence of Envelope glycoprotein gp160 (Human immunodeficiency virus 1) (Q6QLK5 1-814): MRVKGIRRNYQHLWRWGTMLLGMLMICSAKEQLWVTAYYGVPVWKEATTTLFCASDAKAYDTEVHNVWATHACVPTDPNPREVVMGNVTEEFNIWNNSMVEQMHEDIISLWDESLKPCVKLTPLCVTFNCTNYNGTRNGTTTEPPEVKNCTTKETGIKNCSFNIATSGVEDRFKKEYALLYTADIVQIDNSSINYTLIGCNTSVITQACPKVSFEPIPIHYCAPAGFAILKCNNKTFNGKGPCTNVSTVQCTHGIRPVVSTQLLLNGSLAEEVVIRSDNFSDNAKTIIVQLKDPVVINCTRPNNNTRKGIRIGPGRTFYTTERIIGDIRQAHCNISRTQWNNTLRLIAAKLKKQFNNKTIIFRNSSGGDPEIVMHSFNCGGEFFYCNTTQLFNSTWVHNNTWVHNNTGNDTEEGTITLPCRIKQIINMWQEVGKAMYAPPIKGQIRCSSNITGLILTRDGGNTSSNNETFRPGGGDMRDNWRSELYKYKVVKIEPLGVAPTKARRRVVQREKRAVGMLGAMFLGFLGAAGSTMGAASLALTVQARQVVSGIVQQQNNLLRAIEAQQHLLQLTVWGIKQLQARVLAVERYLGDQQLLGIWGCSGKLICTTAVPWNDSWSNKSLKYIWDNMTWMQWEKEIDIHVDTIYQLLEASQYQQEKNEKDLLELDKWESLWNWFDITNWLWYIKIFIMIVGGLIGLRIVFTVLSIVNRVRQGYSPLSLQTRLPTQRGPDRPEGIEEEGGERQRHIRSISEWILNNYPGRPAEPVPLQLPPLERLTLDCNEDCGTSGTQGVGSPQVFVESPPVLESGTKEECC

[6] = Selectivity index, ratio of CC50 for human MT4 cells […] NL4-3 infected in human MT4 cells; format: toxicity, cell-based; conditions: MT4 cells and HIV1 NL4-3 infected MT4 cells, read-out: Ratio CC50/EC50
[7] = tested on: Human immunodeficiency virus 1; experiment: Inhibition of HIV1-mediated cellular entry in HIV1 NL4-3 VPR-GFP infected human TZM-bl cells incubated for 2 hrs by confocal microscopy; format: functional, organism-based
Procedure, shortened: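 TZM-bl cells were infected with NL4-3/Vpr-GFP virus, with or without test compound at 1 µM, for 2 h. Nuclei were stained with DAPI 2 h post infection, and confocal microscopy imaged GFP. Cytosolic GFP dispersal marked entry; GFP puncta marked virus arrested at the cell or endosomal membrane. Uninfected DAPI-stained cells served as background.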

[8] = tested on: Human immunodeficiency virus 1; experiment: Potency index, ratio of EC50 for aloperine to EC50 for test compound for antiviral activity against HIV1 NL4-3 infected in human MT4 cells after 3 days by luciferase reporter gene assay; format: functional

Structure (SMILES)	CC50 at 72 h [1]	EC50 [2]	other results
O=C(NCCCCN1CCCC2=C[C@H]3C[C@H](CN4CCCC[C@H]34)[C@@H]21)C1CCC(F)(F)CC1	> 40 µM	2440 nM	
O=C(Cc1ccc(S(=O)(=O)C(F)(F)F)cc1)NCCCCN1CCC[C@@H]2C[C@H]3C[C@H](CN4CCCC[C@H]34)[C@@H]21	> 40 µM	> 3000 nM	
O=C(Cc1ccc(OC(F)(F)F)cc1)NCCCCN1CCC[C@@H]2C[C@H]3C[C@H](CN4CCCC[C@H]34)[C@@H]21	> 40 µM	2800 nM	
O=C(NCCCCN1CCCC2=C[C@H]3C[C@H](CN4CCCC[C@H]34)[C@@H]21)c1ccc(CNS(=O)(=O)C(F)(F)F)cc1	> 40 µM		
O=C(Cc1ccc2c(c1)OCO2)NCCCCN1CCCC2=C[C@H]3C[C@H](CN4CCCC[C@H]34)[C@@H]21	> 40 µM	> 3000 nM	
O=C(NCCCCN1CCCC2=C[C@H]3C[C@H](CN4CCCC[C@H]34)[C@@H]21)C(=O)c1ccc(C(F)(F)F)cc1	> 40 µM	990 nM	CC50 at 48 h [3]: > 80 µM; EC50 (Influenza A virus; mdck): Not Active
O=C(NCCCCN1CCCC2=C[C@H]3C[C@H](CN4CCCC[C@H]34)[C@@H]21)c1ccc(-c2cccs2)cc1	16.2 µM	> 3000 nM	
O=S(=O)(NCCCCN1CCCC2=C[C@H]3C[C@H](CN4CCCC[C@H]34)[C@@H]21)c1ccc(OC(F)(F)F)cc1	> 40 µM	> 3000 nM	
O=C(CC1CCC(F)(F)CC1)NCCCCN1CCCC2=C[C@H]3C[C@H](CN4CCCC[C@H]34)[C@@H]21	> 40 µM	1940 nM	
C1=C2CCCN[C@H]2[C@@H]2C[C@H]1[C@H]1CCCCN1C2	> 86 µM		Ratio EC50 [4]: 7; CC50 at 48 h [3]: > 80 µM
O=C(NCCCCN1CCCC2=C[C@H]3C[C@H](CN4CCCC[C@H]34)[C@@H]21)c1ccc(C(F)(F)F)c(F)c1	> 40 µM	2220 nM	
O=C(NCCCCN1CCCC2=C[C@H]3C[C@H](CN4CCCC[C@H]34)[C@@H]21)c1ccc(S(=O)(=O)C(F)(F)F)cc1	> 40 µM	550 nM	CC50 at 48 h [3]: > 80 µM; EC50 (Influenza A virus; mdck): Not Active
O=C(Cc1ccc([S+]([O-])C(F)(F)F)cc1)NCCCCN1CCCC2=C[C@H]3C[C@H](CN4CCCC[C@H]34)[C@@H]21 (some centres not stated)	> 40 µM	1670 nM	
O=C(CCc1ccc(OC(F)(F)F)cc1)NCCCCN1CCCC2=C[C@H]3C[C@H](CN4CCCC[C@H]34)[C@@H]21	> 40 µM	> 3000 nM	
CS(=O)(=O)c1ccc(CC(=O)NCCCCN2CCCC3=C[C@H]4C[C@H](CN5CCCC[C@H]45)[C@@H]32)cc1	> 40 µM	> 3000 nM	
O=C(Cc1ccc(S(=O)(=O)CC(F)(F)F)cc1)NCCCCN1CCCC2=C[C@H]3C[C@H](CN4CCCC[C@H]34)[C@@H]21	> 40 µM	> 3000 nM	

Structure (SMILES)	CC50 at 72 h [1]	EC50 [2]	other results
O=C(Cc1ccc(SC(F)(F)F)cc1)NCCCCN1CCCC2=C[C@H]3C[C@H](CN4CCCC[C@H]34)[C@@H]21	23.8 µM	180 nM	CC50 at 48 h [3]: 45.1 µM; EC50 (Influenza A virus; mdck): Not Active
O=C(Cc1ccc(C(F)(F)F)cc1)NCCCCN1CCCC2=C[C@H]3C[C@H](CN4CCCC[C@H]34)[C@@H]21	> 40 µM	810 nM	CC50 at 48 h [3]: > 80 µM; EC50 (Influenza A virus; mdck): Not Active
O=C(NCCCCN1CCCC2=C[C@H]3C[C@H](CN4CCCC[C@H]34)[C@@H]21)C1CCC(C(F)(F)F)CC1 (some centres not stated)	> 40 µM	> 3000 nM	
O=C(NCCCCN1CCCC2=C[C@H]3C[C@H](CN4CCCC[C@H]34)[C@@H]21)c1ccc(C(=O)c2ccccc2)cc1	> 40 µM	970 nM	CC50 at 48 h [3]: 31.6 µM; EC50 (Influenza A virus; mdck): Not Active
CC(C)(C)c1ccc(CC(=O)NCCCCN2CCCC3=C[C@H]4C[C@H](CN5CCCC[C@H]45)[C@@H]32)cc1	> 40 µM	2090 nM	
O=C(Cc1ccc(Br)cc1)NCCCCN1CCCC2=C[C@H]3C[C@H](CN4CCCC[C@H]34)[C@@H]21	> 40 µM	1320 nM	
O=S(=O)(Cc1ccc(OC(F)(F)F)cc1)NCCCCN1CCCC2=C[C@H]3C[C@H](CN4CCCC[C@H]34)[C@@H]21	35.7 µM	> 3000 nM	
O=C(Cc1ccc(OC(F)(F)F)cc1)NCCCCN1CCCC2=C[C@H]3C[C@H](CN4CCCC[C@H]34)[C@@H]21			CC50 at 48 h [3]: > 80 µM; EC50 (Influenza A virus; Influenza A virus, A/Puerto Rico/8/1934(H1N1), MDCK, 48 h, read-out: EC50): 18.9 µM
O=C(Cc1ccc(S(=O)(=O)C(F)(F)F)cc1)NCCCCN1CCC[C@H]2C[C@H]3C[C@H](CN4CCCC[C@H]34)[C@@H]21	> 40 µM	> 3000 nM	
CC(C)(C)c1ccc(C(=O)NCCCCN2CCCC3=C[C@H]4C[C@H](CN5CCCC[C@H]45)[C@@H]32)cc1	12.9 µM	2150 nM	
O=C(Cc1ccc(S(=O)(=O)C(F)(F)F)cc1)NCCCCN1CCCC2=C[C@H]3C[C@H](CN4CCCC[C@H]34)[C@@H]21	28.8 µM	120 nM	Activity [5]: Active; CC50 at 48 h [3]: > 80 µM; selectivity ratio [6]: 240; EC50 (Influenza A virus; mdck): Not Active; inhibition [7]: Active; Ratio EC50 [8]: 15
O=C(NCCCCN1CCCC2=C[C@H]3C[C@H](CN4CCCC[C@H]34)[C@@H]21)c1ccc(-c2ccsc2)cc1	21.2 µM	1320 nM	
O=C(NCCCCN1CCCC2=C[C@H]3C[C@H](CN4CCCC[C@H]34)[C@@H]21)c1ccc2c(c1)OCO2	> 40 µM	> 3000 nM	
O=C(Cc1ccc(OC(F)(F)F)cc1)NCCCCN1CCC[C@H]2C[C@H]3C[C@H](CN4CCCC[C@H]34)[C@@H]21	> 40 µM	1500 nM	
O=C(NCCCCN1CCCC2=C[C@H]3C[C@H](CN4CCCC[C@H]34)[C@@H]21)c1ccc(S(=O)(=O)F)cc1	38.5 µM		
